In ChEMBL document CHEMBL2203229, “Structure Activity Relationship Study of the Cleistriosides and Cleistetrosides for Antibacterial/Anticancer Activity” (ACS Med Chem Lett, 2012):
In brackets after ≈: the same amount, converted by molar mass.

What was measured:
BT-549 = assay: Growth inhibition of human BT549 cells after 48 hrs by sulforhodamine B assay; type: functional; conditions: BT-549, 48 h
In short: (§1)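 Cells in RPMI 1640 with 5% FBS, plated at 5,000–40,000/well and grown 24 h. Time-zero plates fixed with TCA. Five drug concentrations, 48 h at 37 °C, 5% CO₂. Fixation with TCA (10% final for adherent lines; 16% final for suspension lines), staining with 0.4% SRB, reading at 515 nm. GI50 is the concentration giving a 50% reduction in net protein increase relative to time zero.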

MCF7 = assay: Growth inhibition of human MCF7 cells after 48 hrs by sulforhodamine B assay; type: functional; conditions: MCF7, 48 h; in short: as §1
DU-145 = assay: Growth inhibition of human DU145 cells after 48 hrs by sulforhodamine B assay; type: functional; conditions: DU-145, 48 h; in short: as §1
PC-3 = assay: Growth inhibition of human PC3 cells after 48 hrs by sulforhodamine B assay; type: functional; conditions: PC-3, 48 h; in short: as §1
CAKI-1 = assay: Growth inhibition of human CAKI-1 cells after 48 hrs by sulforhodamine B assay; type: functional; conditions: CAKI-1, 48 h; in short: as §1
A498 = assay: Growth inhibition of human A498 cells after 48 hrs by sulforhodamine B assay; type: functional; conditions: A498, 48 h; in short: as §1
[1] = Growth inhibition of human NCI-ADR-RES cells after 48 hrs by sulforhodamine B assay; type: functional; in short: as §1
OVCAR-3 = assay: Growth inhibition of human OVCAR3 cells after 48 hrs by sulforhodamine B assay; type: functional; conditions: OVCAR-3, 48 h; in short: as §1
SK-MEL-5 = assay: Growth inhibition of human SK-MEL-5 cells after 48 hrs by sulforhodamine B assay; type: functional; conditions: SK-MEL-5, 48 h; in short: as §1
MDA-MB-435 = assay: Growth inhibition of human MDA-MB-435 cells after 48 hrs by sulforhodamine B assay; type: functional; conditions: MDA-MB-435, 48 h; in short: as §1
SF-539 = assay: Growth inhibition of human SF539 cells after 48 hrs by sulforhodamine B assay; type: functional; conditions: SF-539, 48 h; in short: as §1
SNB-75 = assay: Growth inhibition of human SNB75 cells after 48 hrs by sulforhodamine B assay; type: functional; conditions: SNB-75, 48 h; in short: as §1
HCT-15 = assay: Growth inhibition of human HCT15 cells after 48 hrs by sulforhodamine B assay; type: functional; conditions: HCT-15, 48 h; in short: as §1
HT-29 = assay: Growth inhibition of human HT-29 cells after 48 hrs by sulforhodamine B assay; type: functional; conditions: HT-29, 48 h; in short: as §1
NCI-H460 [2] = assay: Growth inhibition of human NCI-H460 cells after 48 hrs by sulforhodamine B assay; type: functional; conditions: NCI-H460, 48 h; in short: as §1
A549 = assay: Growth inhibition of human A549 cells after 48 hrs by sulforhodamine B assay; type: functional; conditions: A549, 48 h; in short: as §1
SR = assay: Growth inhibition of human SR cells after 48 hrs by sulforhodamine B assay; type: functional; in short: as §1
RPMI-8226 = assay: Growth inhibition of human RPMI8226 cells after 48 hrs by sulforhodamine B assay; type: functional; conditions: RPMI-8226, 48 h; in short: as §1
NCI-H460 [3] = assay: Cytotoxicity against human NCI-H460 cells assessed as inhibition of cell viability by MTT assay; type: functional, cell-based
In short: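 NCI-H460 cells in RPMI 1640 with 10% FBS and 2 mM glutamine at 37 °C, 5% CO₂. Seeded at 10,000 cells/well for 12 h, then dosed in 1% FBS medium (DMSO below 0.1% final). MTT (10 µL of 5 mg/mL) for 4 h, formazan dissolved in DMSO for 45 min, absorbance at 562 nm. Triplicate wells, at least three runs (N = 9).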

[4] = Antibacterial activity against Bacillus subtilis JH642 containing trpC2 pheA1 assessed as growth inhibition after 16 hrs by broth dilution method; type: functional, Bacillus subtilis subsp. subtilis str. JH642
In short: (§2)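 Strains grown overnight in LB, diluted 10-fold, shaken at 37 °C for 45 min–1 h (~10⁸ CFU/mL), then diluted ~1000-fold to ~10⁵ CFU/mL. Broth dilution in LB: 20 mM DMSO stocks, 1:2 serial dilutions giving seven concentrations, inoculum added 1:1. OD600 read with shaking.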

Escherichia coli [5] = assay: Antibacterial activity against Escherichia coli K-12 BAS901 harboring genetically modified imp-4213, zab4292::Tn5 assessed as growth inhibition after 16 hrs by broth dilution method; type: functional; conditions: K-12 BAS901, 16 h
In short: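 Kanamycin-resistant strain grown overnight in LB with kanamycin 50 µg/mL, diluted 10-fold, then shaken at 37 °C for 45 min–1 h (~10⁸ CFU/mL). Diluted ~1000-fold to 10⁵ CFU/mL in LB. DMSO stocks (20 mM) prepared as 4X working solutions in LB. Seven 1:2 serial dilutions mixed with equal-volume inoculum. OD600 read with shaking.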

Escherichia coli [6] = assay: Antibacterial activity against Escherichia coli K-12 MG1655 assessed as growth inhibition after 16 hrs by broth dilution method; type: functional; conditions: K-12 substr. MG1655, 16 h; in short: as §2

SMILES	GI50 (BT-549) [nM]	GI50 (MCF7) [nM]	GI50 (DU-145) [nM]	GI50 (PC-3) [nM]	GI50 (CAKI-1) [nM]	GI50 (A498) [nM]	GI50 [1] [nM]	GI50 (OVCAR-3) [nM]	GI50 (SK-MEL-5) [nM]	GI50 (MDA-MB-435) [nM]	GI50 (SF-539) [nM]	GI50 (SNB-75) [nM]	GI50 (HCT-15) [nM]	GI50 (HT-29) [nM]	GI50 (NCI-H460 [2]) [nM]	GI50 (A549) [nM]	GI50 (SR) [nM]	GI50 (RPMI-8226) [nM]	IC50 (NCI-H460 [3]) [nM]	MIC [4] [µM]	also measured
CCCCCCCCCCCCO[C@@H]1O[C@@H](C)[C@H](O[C@@H]2O[C@@H](C)[C@H](OC(C)=O)[C@@H](O[C@@H]3O[C@@H](C)[C@H](OC(C)=O)[C@@H](O[C@@H]4O[C@@H](C)[C@H](OC(C)=O)[C@@H](O)[C@H]4OC(C)=O)[C@H]3OC(C)=O)[C@H]2O)[C@@H](O)[C@H]1O	940	870	800	820	1420	730	3380	770	740	830	830	500	1010	970	940	1180	860	960	7500	4 (≈ 3.92 µg/mL)	MIC (Escherichia coli [5]): > 64 µM; MIC (Escherichia coli [6]): > 64 µM
CCCCCCCCCCCCO[C@@H]1O[C@@H](C)[C@H](O[C@@H]2O[C@@H](C)[C@H](OC(C)=O)[C@@H](O[C@@H]3O[C@@H](C)[C@H](OC(C)=O)[C@@H](O[C@@H]4O[C@@H](C)[C@H](O)[C@@H](O)[C@H]4OC(C)=O)[C@H]3OC(C)=O)[C@H]2O)[C@@H](O)[C@H]1O	8390	5290	7470	6550	9240	5640	8900	6070	6270	7250	7170	2180	8330	8130	8430	8180	3830	2840	12800	8 (≈ 7.51 µg/mL)	MIC (Escherichia coli [5]): > 64 µM; MIC (Escherichia coli [6]): > 64 µM
CCCCCCCCCCCCO[C@@H]1O[C@@H](C)[C@H](O[C@@H]2O[C@@H](C)[C@H](OC(C)=O)[C@@H](O[C@@H]3O[C@@H](C)[C@H](OC(C)=O)[C@@H](O[C@@H]4O[C@@H](C)[C@H](OC(C)=O)[C@@H](OC(C)=O)[C@H]4OC(C)=O)[C@H]3OC(C)=O)[C@H]2O)[C@@H](O)[C@H]1O	1050	890	800	710	860	670	920	840	760	880	800	540	820	910	930	800	920	1040	16400	> 64	MIC (Escherichia coli [5]): > 64 µM; MIC (Escherichia coli [6]): > 64 µM
CCCCCCCCCCCCO[C@@H]1O[C@@H](C)[C@H](O[C@@H]2O[C@@H](C)[C@H](OC(C)=O)[C@@H](O[C@@H]3O[C@@H](C)[C@H](OC(C)=O)[C@@H](O[C@@H]4O[C@@H](C)[C@H](OC(C)=O)[C@@H](O)[C@H]4O)[C@H]3OC(C)=O)[C@H]2O)[C@@H](O)[C@H]1O	8460	1740	7920	5300	8450	7570	9150	4840	1760	6000	4700	1360	7540	8020	7580	9470	1450	1860	9100	4 (≈ 3.76 µg/mL)	MIC (Escherichia coli [5]): > 64 µM; MIC (Escherichia coli [6]): > 64 µM
CCCCCCCCCCCCO[C@@H]1O[C@@H](C)[C@H](O[C@@H]2O[C@@H](C)[C@H](OC(C)=O)[C@@H](O[C@@H]3O[C@@H](C)[C@H](O)[C@@H](OC(C)=O)[C@H]3OC(C)=O)[C@H]2O)[C@@H](O)[C@H]1O	4540	1620	2480	890	6570	5130	7920	1490	1230	1490	3100	900	7380	1210	1540	2080	1200	1000	12500	8 (≈ 6.01 µg/mL)	MIC (Escherichia coli [5]): 32 µM (≈ 24 µg/mL); MIC (Escherichia coli [6]): > 64 µM
CCCCCCCCCCCCO[C@@H]1O[C@@H](C)[C@H](O[C@@H]2O[C@@H](C)[C@H](OC(C)=O)[C@@H](O[C@@H]3O[C@@H](C)[C@H](OC(C)=O)[C@@H](O)[C@H]3OC(C)=O)[C@H]2O)[C@@H](O)[C@H]1O	7900	4840	7940	2370	8780	6730	9290	5910	6210	7680	7110	3420	8390	4350	6320	6690	3200	4120	90900	32 (≈ 24 µg/mL)	MIC (Escherichia coli [5]): > 64 µM; MIC (Escherichia coli [6]): > 64 µM
CCCCCCCCCCCCO[C@@H]1O[C@@H](C)[C@H](O[C@@H]2O[C@@H](C)[C@H](OC(C)=O)[C@@H](O[C@@H]3O[C@@H](C)[C@H](O)[C@@H](O[C@@H]4O[C@@H](C)[C@H](OC(C)=O)[C@@H](OC(C)=O)[C@H]4OC(C)=O)[C@H]3OC(C)=O)[C@H]2O)[C@@H](O)[C@H]1O	880	940	790	750	600	20	2240	800	820	840	910	620	1520	910	960	970	850	920	9800	> 64	MIC (Escherichia coli [5]): > 64 µM; MIC (Escherichia coli [6]): > 64 µM
